Experimental data as given in ChEMBL document CHEMBL1127075, “Structural modification of 5-aryl-2,3-dihydroimidazo[2,1-a]isoquinoline platelet activating factor receptor antagonists” (J Med Chem, 1993).

Key:
[1] = biological target: Platelet-activating factor receptor (Homo sapiens, UniProt P25105); test: In vitro PAF antagonistic activity by determining [3H]PAF binding to the PAF-receptor of human platelets
In short: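 Human platelets incubated with [3H]PAF; free ligand removed by centrifugation, bound radioactivity counted 1 min by liquid scintillation. Specific binding = total minus nonspecific binding (0.37 mM unlabeled PAF).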

[2] = system: Cavia porcellus; test: In vivo PAF induced bronchoconstriction tested in guinea pig; assay type: functional
In short: (§1)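 Anesthetized guinea pigs, compound given po in H2O 2 h before iv PAF challenge (0.05 mg/kg); bronchoconstriction (Konzett-Rosler) and hemoconcentration measured. ED50 from dose-response curves, at least five doses, four to seven animals per dose.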

[3] = system: Cavia porcellus; test: In vivo PAF induced hemoconcentration tested in guinea pig; assay type: functional; in short: as §1
[4] = system: Cavia porcellus; test: In vivo PAF induced hemoconcentration tested in guinea pig at 20 mg/kg dose; assay type: functional
In short: (§2)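 Anesthetized guinea pigs given compound po in H2O at 20 mg/kg, 2 h before iv PAF (0.05 mg/kg); percent inhibition of bronchoconstriction (Konzett-Rosler) or hemoconcentration, three to five animals.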

[5] = system: Cavia porcellus; test: In vivo PAF induced bronchoconstriction tested in guinea pig at 20 mg/kg dose; assay type: functional; in short: as §2

Chain of Platelet-activating factor receptor (P25105 whole entry): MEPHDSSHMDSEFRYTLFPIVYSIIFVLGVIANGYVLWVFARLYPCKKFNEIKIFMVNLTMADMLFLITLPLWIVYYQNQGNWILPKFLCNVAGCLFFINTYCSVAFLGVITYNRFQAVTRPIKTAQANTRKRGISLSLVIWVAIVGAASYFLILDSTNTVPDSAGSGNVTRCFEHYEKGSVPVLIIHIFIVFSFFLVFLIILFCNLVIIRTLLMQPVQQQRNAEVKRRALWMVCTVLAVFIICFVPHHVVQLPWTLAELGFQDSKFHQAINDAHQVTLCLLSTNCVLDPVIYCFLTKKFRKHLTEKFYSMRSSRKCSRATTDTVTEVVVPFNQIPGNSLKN

| SMILES | IC50 [1] | ED50 [2] | ED50 [3] | inhibition in vivo at 20 mg/kg [4] | inhibition in vivo at 20 mg/kg [5] |
| --- | --- | --- | --- | --- | --- |
| COc1cc(CCc2ccc(C3=Cc4oc(C)cc4C4=NCCN34)cc2)cc(OC)c1OC | 50 nM | > 10 mg/kg | 10 mg/kg |  |  |
| COc1cc(CCc2ccc(C3=Cc4ccccc4C4=NC(C)CN34)cc2)cc(OC)c1OC (stereo unspecified) | 220 nM | 16 mg/kg | 10 mg/kg |  |  |
| COc1cc(CCc2ccc(C3=Cc4ccccc4C4=NCCCN34)cc2)cc(OC)c1OC | 40 nM | 4.7 mg/kg | 3 mg/kg |  |  |
| COc1cc(CCc2ccc(C3=Cc4ccccc4C4=NCCN34)cc2)cc(OC)c1OC |  | 4.2 mg/kg | 5 mg/kg |  |  |
| COc1cc(CCc2ccc(C3=Cc4ccccc4C4=NCC(C)(C)CN34)cc2)cc(OC)c1OC | 500 nM |  |  | 23% | 17% |

Continued by falling IC50 [1], values first:

| IC50 [1] | SMILES | ED50 [2] | ED50 [3] | inhibition in vivo at 20 mg/kg [4] | inhibition in vivo at 20 mg/kg [5] |
| --- | --- | --- | --- | --- | --- |
| 89000 nM | COc1cc(CCc2ccc(-c3cc4ccccc4c4nccn34)cc2)cc(OC)c1OC |  |  |  |  |
| 35000 nM | COc1cc(CCc2ccc(-c3cc4ccccc4c4nc(C)cn34)cc2)cc(OC)c1OC |  |  |  |  |
| 9500 nM | COc1cc(CCc2ccc(-c3cc4ccccc4c4nnc(C)n34)cc2)cc(OC)c1OC |  |  |  |  |
| 1140 nM | COc1cc(CCc2ccc(C3=Nc4ccccc4C4=NCCN34)cc2)cc(OC)c1OC | 31.4 mg/kg | 31.9 mg/kg |  |  |
| 60 nM | COc1cc(CCc2ccc(C3=Cc4ccccc4C4=NC(C)(C)CN34)cc2)cc(OC)c1OC |  |  | 17.9% | 24% |
| 10 nM | COc1cc(CCc2ccc(C3=Cc4ccsc4C4=NCCN34)cc2)cc(OC)c1OC | 0.8 mg/kg | 1.1 mg/kg |  |  |
